One data set has as its system L1210. In words: Antiproliferative activity against mouse L1210 cells after 48 hrs by Coulter counter method. Type of data set: functional, cell-based. To be noted: L1210, 48 h. An outline of the steps: (§1)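 Cell count assay in 96-well microtiter plates; (5–7.5) × 10⁴ tumor cells per well plus test compound. Cells proliferated at 37 °C in humidified CO₂-controlled atmosphere, 48 h for murine leukemia L1210, 72 h for human lymphocytic CEM and cervix carcinoma HeLa. Counted by Coulter counter; IC₅₀ is the concentration that inhibits proliferation by 50%.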

A further data set has as its system CCRF-CEM. In words: Antiproliferative activity against human CEM cells after 72 hrs by Coulter counter method. Type of data set: functional, cell-based. An outline of the steps:
as §1

For a further data set, the system named is HeLa. In words: Antiproliferative activity against human HeLa cells after 72 hrs by Coulter counter method. Format: functional, cell-based. An outline of the steps:
as §1

For data set [1], the system named is Human alphaherpesvirus 1. In words: Antiviral activity against Human herpesvirus 1 KOS strain infected in HELF cells assessed as inhibition of virus-induced cytopathogenicity. Format: functional, organism-based. To be noted: Human alphaherpesvirus 1, KOS. An outline of the steps:
(§2)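 Confluent human embryonic lung fibroblast monolayers in 96-well plates were infected with 100 CCID50 of virus or, for VZV, 20 PFU, in the presence of varying compound concentrations. For HCMV/VZV-type assays, residual virus was removed after 1–2 h before compound addition. Cytopathicity or plaque formation was scored once complete in untreated infected controls. Highest concentration tested was 100 μM.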
In general terms: Protection from cytopathic effect is a common read-out in antiviral testing.

Another data set concerns Human alphaherpesvirus 2. In words: Antiviral activity against Human herpesvirus 2 G strain infected in HELF cells assessed as inhibition of virus-induced cytopathogenicity. The conditions noted are these: Human alphaherpesvirus 2, strain G. Format: functional, organism-based. Summed up:
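Confluent Hel fibroblast cultures in 96-well plates inoculated with 100 CCID₅₀ virus in presence of varying compound concentrations. Cytopathicity recorded once complete in untreated virus-infected controls. EC₅₀ is the concentration reducing virus-induced cytopathogenicity by 50%; compounds tested up to 100 μM.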

The subject of data set [2] is Human alphaherpesvirus 1. In words: Antiviral activity against thymidine kinase-deficient acyclovir-resistant Human herpesvirus 1 KOS strain infected in HELF cells assessed as inhibition of virus-induced cytopathogenicity. Format: functional, organism-based. The conditions noted are these: Human alphaherpesvirus 1, KOS. Summed up:
as §2

Data set [3] in a line: Cytotoxicity against HELF cells assessed as alteration of cell morphology by microscopic analysis. Type of data set: cell-based. The conditions noted are these: human. An outline of the steps:
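Uninfected Hel fibroblast cultures exposed to compound alongside antiviral assays. Minimal cytotoxic concentration (MCC) is the concentration giving microscopically visible alteration of normal cell morphology.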

Data set [4] concerns Human alphaherpesvirus 3. In words: Antiviral activity against thymidine kinase-deficient Varicella Zoster virus Oka strain infected in HELF cells assessed as inhibition of virus-induced plaque formation. Format: functional, organism-based. To be noted: Human alphaherpesvirus 3, strain Oka vaccine. Summed up:
as §2

In data set [5] the test system is Human alphaherpesvirus 3. In words: Antiviral activity against thymidine kinase-deficient Varicella Zoster virus 07-1 strain infected in HELF cells assessed as inhibition of virus-induced plaque formation. Type of data set: functional, organism-based. The conditions noted are these: Human alphaherpesvirus 3, 07-1, HELF. Summed up: as §2
In data set [6] the test system is Human betaherpesvirus 5. In words: Antiviral activity against Human cytomegalovirus AD169 strain infected in HELF cells assessed as inhibition of virus-induced cytopathogenicity. The conditions noted are these: Human betaherpesvirus 5, AD169, HELF. Type of data set: functional, organism-based. Summed up: (§3)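 Confluent human embryonic lung fibroblasts in 96-well plates inoculated with 100 CCID₅₀ HCMV. Residual virus removed after 1–2 h, then cultures incubated with varying compound concentrations. Cytopathicity scored once complete in untreated infected controls. EC₅₀ is the concentration reducing virus-induced cytopathicity by 50%.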

The test system of data set [7] is Human betaherpesvirus 5. In words: Antiviral activity against Human cytomegalovirus Davis strain infected in HELF cells assessed as inhibition of virus-induced cytopathogenicity. Format: functional, organism-based. To be noted: Human betaherpesvirus 5, Davis. Summed up:
as §3

A short description of data set [8]: Cytotoxicity against HELF cells after by Coulter counter method. Type of data set: cell-based. The conditions noted are these: human. An outline of the steps:
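Hel fibroblast proliferation measured by Coulter Counter cell count in presence of compound. CC₅₀ is the concentration (μM) reducing cell proliferation by 50%.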

Bounds are passed on as bounds.

In general, IC50 refers to the concentration that gives 50% inhibition. One may read the EC50 as the concentration at which the effect is half-maximal. By CC50 is commonly meant the concentration that lowers cell viability or growth by half.

With `C#C[C@@]1(O)[C@@H](CO)O[C@@H](n2cnc3c(-c4ccc(OC)cc4)ncnc32)[C@@H]1O`, the concentration for half-maximal inhibition (IC50) in the data set with L1210, in the data set with CCRF-CEM and in the data set on HeLa was over 250 µM throughout.

As for `C#C[C@@]1(O)[C@@H](CO)O[C@@H](n2ccc3c(Cl)ccnc32)[C@@H]1O`, the half-inhibitory concentration (IC50) in the data set with L1210 stood at 197 µM; with CCRF-CEM, 86 µM; in the data set on HeLa, 135 µM. In addition, the EC50 in the data set with Human alphaherpesvirus 1 [1], in the data set on Human alphaherpesvirus 2, in the data set with Human alphaherpesvirus 1 [2], in the data set on Human alphaherpesvirus 3 [4], with Human alphaherpesvirus 3 [5] and in the data set with Human betaherpesvirus 5 [6] was over 100 µM throughout. Further, the concentration for a half-maximal effect (EC50) with Human betaherpesvirus 5 [7] is over 100 µM. Moreover, the MCC in [3] is 20 to 100 µM.

Consider `C#Cc1cn([C@@H]2O[C@H](CO)[C@](O)(C#C)[C@H]2O)c2ncnc(N)c12`, for which the results for the IC50 in the data set with L1210, with CCRF-CEM and in the data set with HeLa were 159 µM, 63 µM and 114 µM, respectively.

`C#C[C@@]1(O)[C@@H](CO)O[C@@H](n2cc(C(F)(F)F)c3c(N)ncnc32)[C@@H]1O`: the 50% inhibitory concentration (IC50) in the data set with L1210 was determined as 0.11 µM; in the data set on CCRF-CEM, 0.36 µM; in the data set with HeLa it was 0.75 µM.

As for `C#C[C@@]1(O)[C@@H](CO)O[C@@H](n2c(C(F)(F)F)cc3c(N)ncnc32)[C@@H]1O`, the half-maximal inhibitory concentration (IC50) with L1210, in the data set on CCRF-CEM and with HeLa was over 250 µM in each case.

Take `Nc1nc2c(ncn2COCCO)c(=O)[nH]1` [ACYCLOVIR]: the MCC in data set [3] is 250 to 440 µM. In addition, the 50% cytotoxic concentration (CC50) in [8] is over 440 µM.

As to `C#C[C@@]1(O)[C@@H](CO)O[C@@H](n2cc(Cl)c3c(Cl)ccnc32)[C@@H]1O`, the half-inhibitory concentration (IC50) was 75 µM in the data set with L1210, 1.3 µM with CCRF-CEM and 6.3 µM in the data set with HeLa. In addition, the 50% effective concentration (EC50) with Human alphaherpesvirus 1 [1] is 16.3 µM; in the data set with Human alphaherpesvirus 2, over 100 µM; with Human alphaherpesvirus 1 [2], 10.6 µM; in the data set on Human alphaherpesvirus 3 [4] it was 16.6 µM; in the data set on Human alphaherpesvirus 3 [5] it was 3.06 µM; with Human betaherpesvirus 5 [6] it was 0.51 µM. In the data set on Human betaherpesvirus 5 [7], the concentration for a half-maximal effect (EC50) was found to be 0.53 µM. Besides, the MCC in data set [3] was in the range of 20 to 100 µM. Also, in data set [8], half-maximal cytotoxicity (CC50) was put at 5.25 µM.

For the molecule `C#C[C@@]1(O)[C@@H](CO)O[C@@H](n2cnc3c(-c4ccc(C)cc4)ncnc32)[C@@H]1O`, the IC50 with L1210 is 205 µM; with CCRF-CEM, 154 µM; in the data set on HeLa, over 250 µM.

Take `C#C[C@@]1(O)[C@@H](CO)O[C@@H](n2cnc3c(-c4ccc(F)cc4)ncnc32)[C@@H]1O`: the IC50 with L1210 was over 250 µM; with CCRF-CEM, 223 µM; with HeLa, 220 µM.

Take `Nc1ccn(C[C@@H](CO)OCP(=O)(O)O)c(=O)n1` [CIDOFOVIR]: the EC50 was 1.5 µM in the data set on Human alphaherpesvirus 1 [1], 1.2 µM in the data set on Human alphaherpesvirus 2, 1.59 µM in the data set with Human betaherpesvirus 5 [6] and 1.45 µM in the data set on Human betaherpesvirus 5 [7]. Also, the MCC in data set [3] was 250 to 300 µM.

For `C#C[C@@]1(O)[C@@H](CO)O[C@@H](n2cc(I)c3c(Cl)ccnc32)[C@@H]1O`, the half-maximal inhibitory concentration (IC50) in the data set on L1210 was determined as 20 µM; in the data set on CCRF-CEM it was 0.26 µM; with HeLa, 1.1 µM. Also, the EC50 with Human alphaherpesvirus 1 [1] was over 100 µM; in the data set on Human alphaherpesvirus 2 it was over 100 µM; with Human alphaherpesvirus 1 [2], over 100 µM; in the data set on Human alphaherpesvirus 3 [4], 9.82 µM; with Human alphaherpesvirus 3 [5] it was 8.26 µM; with Human betaherpesvirus 5 [6], 2.31 µM. In addition, the EC50 in the data set on Human betaherpesvirus 5 [7] is 0.66 µM. Further, in data set [3], the MCC lay within 20 to 100 µM. This molecule had a 50% cytotoxic concentration (CC50) in data set [8] of 0.16 µM.

Regarding `C#C[C@@]1(O)[C@@H](CO)O[C@@H](n2cc(Br)c3c(Cl)ccnc32)[C@@H]1O`, the half-maximal inhibitory concentration (IC50) in the data set with L1210 turned out to be 30 µM; in the data set with CCRF-CEM, 0.56 µM; in the data set with HeLa, 0.89 µM. Further, the EC50 in the data set on Human alphaherpesvirus 1 [1] was 6.67 µM; in the data set on Human alphaherpesvirus 2, over 100 µM; in the data set on Human alphaherpesvirus 1 [2], 5.83 µM; with Human alphaherpesvirus 3 [4], 2.76 µM; in the data set with Human alphaherpesvirus 3 [5], 2.27 µM; in the data set on Human betaherpesvirus 5 [6], 0.36 µM. Moreover, the EC50 in the data set with Human betaherpesvirus 5 [7] worked out at 0.35 µM. The MCC in [3] is at least 100 µM. This molecule returned a CC50 in data set [8] of 0.35 µM.

On to `C#C[C@@]1(O)[C@@H](CO)O[C@@H](n2cnc3c(-c4ccc(Cl)cc4)ncnc32)[C@@H]1O`, for which the IC50 was determined as 225 µM in the data set on L1210, 124 µM in the data set on CCRF-CEM and 170 µM in the data set on HeLa.

For the molecule `C#C[C@@]1(O)[C@@H](CO)O[C@@H](n2cc(Cl)c3c(N)ccnc32)[C@@H]1O`, the 50% inhibitory concentration (IC50) in the data set with L1210 worked out at 0.98 µM; in the data set on CCRF-CEM it was 5.4 µM; in the data set on HeLa, 1.7 µM. In addition, the MCC in data set [3] is at least 100 µM. Further, the EC50 in the data set with Human alphaherpesvirus 3 [4] was over 100 µM; with Human alphaherpesvirus 3 [5], 17.5 µM; with Human betaherpesvirus 5 [6], over 100 µM; with Human betaherpesvirus 5 [7], 20 µM.

With `C#C[C@@]1(O)[C@@H](CO)O[C@@H](n2cc(I)c3c(N)ccnc32)[C@@H]1O`, the results for the concentration for half-maximal inhibition (IC50) with L1210, in the data set with CCRF-CEM and in the data set on HeLa were 0.044 µM, 0.31 µM and 0.18 µM, respectively.

Turning to `C#C[C@@]1(O)[C@@H](CO)O[C@@H](n2cnc3c(-c4ccccc4)ncnc32)[C@@H]1O`, the IC50 in the data set on L1210, in the data set with CCRF-CEM and with HeLa was over 250 µM each time.

Consider `Nc1nc2c(ncn2COC(CO)CO)c(=O)[nH]1` [GANCICLOVIR], for which the MCC in data set [3] is 100 to 350 µM.

Consider `C#C[C@@]1(O)[C@@H](CO)O[C@@H](n2cc(-c3ccco3)c3c(N)ncnc32)[C@@H]1O`, for which the values for the 50% inhibitory concentration (IC50) in the data set with L1210, in the data set with CCRF-CEM and with HeLa were 30 µM, 17 µM and 14 µM, respectively.

Turning to `C#C[C@@]1(O)[C@@H](CO)O[C@@H](n2cnc3c(N)ncnc32)[C@@H]1O`, the half-maximal effective concentration (EC50) in the data set with Human alphaherpesvirus 1 [1] is over 4 µM; in the data set with Human alphaherpesvirus 2, over 4 µM; in the data set on Human alphaherpesvirus 1 [2], over 4 µM; in the data set on Human alphaherpesvirus 3 [4] it was 1.82 µM; with Human alphaherpesvirus 3 [5] it was 1.64 µM; with Human betaherpesvirus 5 [6], at least 4 µM. Besides, the EC50 in the data set on Human betaherpesvirus 5 [7] is at least 4 µM. Further, in [3], the MCC turned out to be 20 µM. In data set [8] (HELF cells), the half-maximal cytotoxic concentration (CC50) lay within 0.7 to 0.73 µM.

For `CC[C@@]1(O)[C@@H](CO)O[C@@H](n2cc(Cl)c3c(N)ncnc32)[C@@H]1O`, the IC50 stood at 1.2 µM with L1210, 2.6 µM in the data set on CCRF-CEM and 4.4 µM in the data set on HeLa. Also, the concentration for a half-maximal effect (EC50) was determined as 2.1 µM in the data set on Human alphaherpesvirus 1 [1]; 0.63 µM with Human alphaherpesvirus 2; 1.27 µM in the data set with Human alphaherpesvirus 1 [2]; 1.71 µM with Human alphaherpesvirus 3 [4]; 3.74 µM with Human alphaherpesvirus 3 [5]; 1.79 µM with Human betaherpesvirus 5 [6]. Further, the concentration for a half-maximal effect (EC50) with Human betaherpesvirus 5 [7] was over 4 µM. Moreover, the MCC in data set [3] fell in the range of 4 to 20 µM. The molecule further returned a CC50 in [8] of 3.41 µM.

Source of the values: ChEMBL document CHEMBL4270599, “Synthesis of a 3'-C-ethynyl-β-d-ribofuranose purine nucleoside library: Discovery of C7-deazapurine analogs as potent antiproliferative nucleosides” (Eur J Med Chem, 2018).
